For test [1], the species on record is Homo sapiens. Description: Selectivity index, ratio of Ki for inhibition of human CA1 to Ki for inhibition of human CA2. An outline of the steps: (§1)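 Ratio of Ki values. Each Ki came from stopped-flow CA-catalysed CO2 hydration with recombinant in-house hCA isoforms, phenol red 0.2 mM read at 557 nm, 20 mM Hepes pH 7.5, 20 mM Na2SO4, and CO2 1.7–17 mM. Inhibitor and enzyme were preincubated 15 min at room temperature. Initial rates, less the uncatalysed rate, were fit by nonlinear least squares with Cheng–Prusoff. Mean of ≥3 determinations.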

For a further test, the target named is Carbonic anhydrase 4 (Homo sapiens, UniProt P22748). The experiment in a line: Inhibition of human CA4 preincubated for 15 mins by stopped-flow CO2 hydration kinetic assay based Cheng-Prusoff equation analysis.
Carbonic anhydrase 4, sequence (P22748 whole entry): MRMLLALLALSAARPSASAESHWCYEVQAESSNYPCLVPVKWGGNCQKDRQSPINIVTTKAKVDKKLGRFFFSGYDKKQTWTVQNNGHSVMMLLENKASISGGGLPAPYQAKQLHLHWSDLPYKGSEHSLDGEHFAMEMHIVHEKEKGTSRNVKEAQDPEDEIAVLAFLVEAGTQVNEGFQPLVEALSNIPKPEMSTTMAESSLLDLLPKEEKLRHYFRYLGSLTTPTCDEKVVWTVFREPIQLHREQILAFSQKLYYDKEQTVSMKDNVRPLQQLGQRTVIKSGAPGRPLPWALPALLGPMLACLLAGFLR
Test [2] is filed under the species Homo sapiens. Description: Selectivity index, ratio of Ki for inhibition of human CA4 to Ki for inhibition of human CA12. An outline of the steps:
as §1

Test [3] is filed under the species Homo sapiens. The experiment in a line: Selectivity index, ratio of Ki for inhibition of human CA2 to Ki for inhibition of human CA12. An outline of the steps: as §1
Test [4] has as its system Oryctolagus cuniculus. Description: Suppression of hypertonic saline solution-induced increase in intraocular pressure in New Zealand rabbit model of glaucoma assessed as reduction in intraocular pressure dosed as 1% eye drops formulation via direct instillation into eye conjunctive pocket measured after 120 mins post dose relative to untreated control. The format is functional.

For test [5], the species on record is Homo sapiens. The experiment in a line: Selectivity index, ratio of Ki for inhibition of human CA1 to Ki for inhibition of human CA4. An outline of the steps: as §1
In the next test the target is Carbonic anhydrase 12 (Homo sapiens, UniProt O43570). The experiment in a line: Inhibition of human CA12 preincubated for 15 mins by stopped-flow CO2 hydration kinetic assay based Cheng-Prusoff equation analysis.
Carbonic anhydrase 12, sequence (O43570 whole entry): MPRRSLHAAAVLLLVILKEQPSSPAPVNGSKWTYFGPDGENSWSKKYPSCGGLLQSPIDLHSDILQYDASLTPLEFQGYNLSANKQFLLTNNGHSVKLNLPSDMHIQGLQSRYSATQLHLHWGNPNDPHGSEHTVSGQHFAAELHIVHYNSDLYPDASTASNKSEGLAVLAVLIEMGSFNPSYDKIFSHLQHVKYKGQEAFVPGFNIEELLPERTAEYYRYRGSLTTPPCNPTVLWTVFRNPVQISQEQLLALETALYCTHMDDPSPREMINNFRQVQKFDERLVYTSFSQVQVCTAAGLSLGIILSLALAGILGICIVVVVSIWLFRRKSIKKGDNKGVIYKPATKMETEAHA
Test [6] is filed under the species Homo sapiens. The experiment in a line: Selectivity index, ratio of Ki for inhibition of human CA1 to Ki for inhibition of human CA12. An outline of the steps: as §1
For test [7], the system named is Oryctolagus cuniculus. Description: Suppression of hypertonic saline solution-induced increase in intraocular pressure in New Zealand rabbit model of glaucoma assessed as reduction in intraocular pressure dosed as 1% eye drops formulation via direct instillation into eye conjunctive pocket measured after 30 mins post dose relative to untreated control. In kind it is functional.

For test [8], the species on record is Homo sapiens. Description: Selectivity index, ratio of Ki for inhibition of human CA2 to Ki for inhibition of human CA4. An outline of the steps: as §1
In a further test the target is Carbonic anhydrase 2 (Homo sapiens, UniProt P00918). Description: Inhibition of human CA2 preincubated for 15 mins by stopped-flow CO2 hydration kinetic assay based Cheng-Prusoff equation analysis.
In test [9] the test system is Oryctolagus cuniculus. The experiment in a line: Suppression of hypertonic saline solution-induced increase in intraocular pressure in New Zealand rabbit model of glaucoma assessed as reduction in intraocular pressure dosed as 1% eye drops formulation via direct instillation into eye conjunctive pocket measured after 60 mins post dose relative to untreated control. The format is functional.

The target in the next test is Carbonic anhydrase 1 (Homo sapiens, UniProt P00915). The experiment in a line: Inhibition of human CA1 preincubated for 15 mins by stopped-flow CO2 hydration kinetic assay based Cheng-Prusoff equation analysis.
Carbonic anhydrase 1, sequence (P00915 whole entry): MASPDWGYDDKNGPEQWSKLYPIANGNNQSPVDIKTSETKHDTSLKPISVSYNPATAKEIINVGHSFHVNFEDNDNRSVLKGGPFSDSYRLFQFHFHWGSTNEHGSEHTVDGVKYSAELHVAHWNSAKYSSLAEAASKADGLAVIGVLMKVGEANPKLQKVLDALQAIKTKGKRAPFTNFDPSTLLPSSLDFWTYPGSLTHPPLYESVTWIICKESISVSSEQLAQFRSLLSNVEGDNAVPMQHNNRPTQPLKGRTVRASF
The test system of test [10] is Oryctolagus cuniculus. Description: Suppression of hypertonic saline solution-induced increase in intraocular pressure in New Zealand rabbit model of glaucoma assessed as reduction in intraocular pressure dosed as 1% eye drops formulation via direct instillation into eye conjunctive pocket measured after 240 mins post dose relative to untreated control. In kind it is functional.

The values below come from ChEMBL document CHEMBL4613327, “Sulfonamide Inhibitors of Human Carbonic Anhydrases Designed through a Three-Tails Approach: Improving Ligand/Isoform Matching and Selectivity of Action” (J Med Chem, 2020).

Turning to `N#CCCN(CCc1ccccc1)CC(=O)N(CCC#N)CCc1ccc(S(N)(=O)=O)cc1`, the Ratio Ki stood at 88 in the test filed under Homo sapiens [1]; 81.6 in the test listed under Homo sapiens [2]; 0.08 in the test filed under Homo sapiens [3]; 0.08 in the test filed under Homo sapiens [5]; 6.9 in the test filed under Homo sapiens [6]; 0.001 in the test filed under Homo sapiens [8]. Moreover, the Ki (commonly the equilibrium dissociation constant of an inhibitor or competing ligand from its target) on Carbonic anhydrase 4 was 727 nM; at Carbonic anhydrase 12, 8.9 nM; at Carbonic anhydrase 2, 0.7 nM; at Carbonic anhydrase 1, 61.6 nM. In addition, the Activity in the test with Oryctolagus cuniculus [4] was found to be 0.3 mmHg; in the test on Oryctolagus cuniculus [7], 1 mmHg; with Oryctolagus cuniculus [9] it was 3 mmHg.

Take `NS(=O)(=O)c1ccc(CCN(Cc2ccco2)C(=O)CN(CCC(=O)O)CCc2ccccc2)cc1`: the Ratio Ki in the test listed under Homo sapiens [1] was determined as 33.1; in the test filed under Homo sapiens [2] it was 47.3; in the test filed under Homo sapiens [3], 0.3; in the test listed under Homo sapiens [5], 0.2; in the test listed under Homo sapiens [6], 11.2; in the test listed under Homo sapiens [8] it was 0.007. Besides, the Ki on Carbonic anhydrase 4 is 335 nM; at Carbonic anhydrase 12, 7.1 nM; on Carbonic anhydrase 2, 2.4 nM; on Carbonic anhydrase 1, 79.5 nM. Also, the results for the Activity in the test on Oryctolagus cuniculus [4], with Oryctolagus cuniculus [10] and in the test with Oryctolagus cuniculus [9] were 1 mmHg, 1.2 mmHg and 3.3 mmHg, respectively.

Take `CCN[C@H]1C[C@H](C)S(=O)(=O)c2sc(S(N)(=O)=O)cc21.Cl` [DORZOLAMIDE HYDROCHLORIDE]: the Activity is given as 2.8 mmHg in the test with Oryctolagus cuniculus [4], 1 mmHg with Oryctolagus cuniculus [7], 3 mmHg in the test with Oryctolagus cuniculus [10] and 5.4 mmHg with Oryctolagus cuniculus [9].

Regarding `NS(=O)(=O)c1ccc(CCN(Cc2ccc(F)cc2)C(=O)CN(CCC(=O)O)CCc2ccccc2)cc1`, the Ratio Ki in the test filed under Homo sapiens [1] was determined as 4.1; in the test listed under Homo sapiens [2] it was 47.6; in the test filed under Homo sapiens [3] it was 2.7; in the test filed under Homo sapiens [5], 0.2; in the test filed under Homo sapiens [6], 10.9; in the test filed under Homo sapiens [8], 0.06. Further, the Ki on Carbonic anhydrase 4 came out at 419 nM; on Carbonic anhydrase 12, 8.8 nM; on Carbonic anhydrase 2, 23.5 nM; at Carbonic anhydrase 1 it was 95.8 nM. The Activity with Oryctolagus cuniculus [4] is on record as 3.2 mmHg; in the test on Oryctolagus cuniculus [7], 1.3 mmHg; in the test with Oryctolagus cuniculus [10] it was 2.4 mmHg; in the test with Oryctolagus cuniculus [9], 4.8 mmHg.

In the case of `CCCCCCN(CCCCCC)CCC(=O)N(CCc1ccc(S(N)(=O)=O)cc1)Cc1ccccc1`, the Ratio Ki stood at 0.5 in the test filed under Homo sapiens [1]; 44.4 in the test listed under Homo sapiens [2]; 7.4 in the test listed under Homo sapiens [3]; 0.09 in the test filed under Homo sapiens [5]; 4 in the test listed under Homo sapiens [6]; 0.2 in the test filed under Homo sapiens [8]. The Ki was determined as 3460 nM at Carbonic anhydrase 4, 77.8 nM at Carbonic anhydrase 12, 578 nM at Carbonic anhydrase 2 and 308 nM on Carbonic anhydrase 1.
